Target: T1, Polyunsaturated fatty acid 5-lipoxygenase (Rattus norvegicus, UniProt P12527)
T1 sequence (P12527 whole entry): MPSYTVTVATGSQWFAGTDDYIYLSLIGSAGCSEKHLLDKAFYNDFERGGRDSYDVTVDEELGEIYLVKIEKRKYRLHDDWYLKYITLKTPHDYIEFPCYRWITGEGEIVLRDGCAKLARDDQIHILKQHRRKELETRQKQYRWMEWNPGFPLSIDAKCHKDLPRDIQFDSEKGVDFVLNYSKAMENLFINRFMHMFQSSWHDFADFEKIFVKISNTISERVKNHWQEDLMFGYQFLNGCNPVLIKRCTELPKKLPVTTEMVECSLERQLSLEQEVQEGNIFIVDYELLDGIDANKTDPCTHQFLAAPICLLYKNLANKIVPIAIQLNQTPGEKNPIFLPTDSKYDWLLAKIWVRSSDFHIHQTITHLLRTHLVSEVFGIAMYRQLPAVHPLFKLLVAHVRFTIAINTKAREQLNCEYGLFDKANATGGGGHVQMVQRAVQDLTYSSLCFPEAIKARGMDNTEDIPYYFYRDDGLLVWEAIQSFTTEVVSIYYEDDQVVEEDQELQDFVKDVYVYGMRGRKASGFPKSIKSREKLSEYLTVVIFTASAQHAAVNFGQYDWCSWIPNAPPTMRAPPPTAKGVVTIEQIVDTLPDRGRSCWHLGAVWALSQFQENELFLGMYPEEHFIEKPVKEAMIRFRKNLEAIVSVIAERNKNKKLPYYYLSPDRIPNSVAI
Assay: In vitro inhibitory activity against 5-lipoxygenase in rat basophilic leukemia cells(RBL-1)
Outline: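 Enzyme source: sonicated lysate of trypsin-harvested adherent RBL-1 cells (3.0 × 10^7 cells/mL in 10 mM BES, 10 mM PIPES, 1 mM EDTA, pH 6.8), 20000g 20-min supernatant. Compounds in DMSO preincubated with enzyme 20 min at 37 °C in buffer with 0.7 mM CaCl2, 100 mM NaCl. Radiolabelled 5-HETE counted after chromatography, corrected via [3H]5-HETE recovery.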

IC50: 1.5 µM
Compound: CC(C)Cc1ccc(C(Cc2ccccc2)C(=O)N(C)O)cc1 (stereo unspecified)
